8 molecules from PubChem BioAssay can be followed below.

Experiment [1] is described as follows: inhibitors of TNFa-induced NFkB p65 translocation, primary screen, imaging, HUVEC, MLSMR starter and 10KST1 sets (AID 438;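 active = inhibition above 20% together with a positive visual image hit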;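 also: compound added about 3h40 before a 20 min TNFalpha stimulation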;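 as to inhibition: signal is the nuclear over cytoplasmic p65 intensity ratio per well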). As to conditions: HUVEC TNFa-induced p65 nuclear translocation; cell count: measured here: nuclei count (cytotoxicity indicator), at 2.08 µM; inhibition: at 2 µM, stronger effect = higher value, 0% TNFa-plus-vehicle, 100% no-TNFa wells.
A short description of experiment [2]: endothelial E-selectin expression blockers – imaging, HUVEC, immunofluorescence, MLSMR starter and 10KST1 sets, primary screen (AID 487;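 active = visually confirmed hit in the image check and inhibition above 20%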;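 as to inhibition: signal is fraction of cell area covered by stained E-selectin grains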;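 as to nuclei count: 100% = median nuclei count of all wells on the same plate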). The conditions noted are these: HUVEC TNFalpha-induced E-selectin immunofluorescence imaging, at 2 µM; inhibition: stronger effect = higher value; nuclei count: measured here: cell number, toxicity.
Experiment [3] is described as follows: Primary imaging screen for DUSP6 inhibitors that restore phospho-Erk in transfected HeLa cells, chemical complementation (AID 609).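 As to inhibition: phospho-Erk level distribution per well compared with pooled transfected vehicle control wells.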 As to conditions: HeLa MKP-3 transfected, phospho-Erk imaging KS statistic, at 10 µM, cells stimulated with TPA for 15 min.
In experiment [4] the target is Dual specificity protein phosphatase 6 (Homo sapiens) (UniProt Q16828). The description is as above. As to conditions: HeLa MKP-3 transfected, phospho-Erk imaging KS statistic; at 10 µM; stronger effect = higher value; cells stimulated with TPA for 15 min.
Experiment [5] addresses Voltage-gated potassium channel subunit beta-2 (Rattus norvegicus) (UniProt P62483). Briefly: inhibitors of rat Kvbeta2 reductase activity – biochemical, NADPH fluorescence, primary screen (AID 622;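 active = fluorescence slope higher than the sample average by over 3 SD, cut at about -0.22 in these data, passing the limit was not always enough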;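 also: slope of raw intensity against log time taken from 70 to 1610 s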). As to conditions: recombinant KvBeta, 4-cyanobenzaldehyde reduction, at 10 µM, stronger effect = higher value.
For experiment [6] the target is unchanged. Briefly: enhancers of rat Kvbeta2 NADPH turnover – biochemical, NADPH fluorescence, primary screen (AID 623;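 active = NADPH fluorescence slope more negative than the mean of all samples by about 3 SD, 99.7% confidence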;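 also: fluorescence intensity change per second fitted from 20 to 320 s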). The conditions noted are these: Recombinant KvBeta, NADPH fluorescence decrease slope, 10 min; at 10 µM; stronger effect = lower value.
For experiment [7], the target named is Alpha-2C adrenergic receptor (Homo sapiens) (UniProt P18825). Briefly: compounds altering alpha2C-coupled GIRK flux – cell-based, HEK293 alpha2C/GIRK1/2, thallium flux, primary screen (AID 624;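 active = fluorescence slope after compound addition differing from the mean of all screened samples at 99.7% confidence, in either direction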;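 also: slope of fluorescence ratio to pre-addition baseline per second over 15 to 24 s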). The conditions noted are these: thallium flux BTC fluorescence, at 10 µM, actives lie on both sides.
Experiment [8] in a line: inhibitors of larval lipid processing in zebrafish, primary screen, whole organism, PED6 fluorescence, gall bladder and intestine (AID 686;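 active = a full or partial loss of lipid-probe fluorescence in the fish gall bladder, intestine or both, judged by eye; inactive = no fluorescence loss, or compound toxic to the fish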;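 also: signal comes from phospholipase A2 cleavage of quenched PED6 carried via bile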). As to conditions: Zebrafish larvae PED6 lipid processing, fluorescence scoring; screened at 20 µM (by protocol). The essentials: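 Doses: 20 µM single dose. Test system: live zebrafish larvae aged 5-7 days, whole organism. Quantity: five larvae per well. Measured by: By-eye fluorescence microscopy. Reagent: ingested quenched lipid PED6 at 100 nM. Read-out: visual per-well fluorescence inhibition score. Times: overnight exposure of larvae to compound plus PED6.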

Experiment [9] can be described thus: loss of swimming-algae plug formation – whole organism, Chlamydomonas reinhardtii, WT vs cilia-less mutant, absorbance, 96-well, primary screen (AID 463189;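 active = inhibition at or above 50% relative to wild type and mutant plate controls; inactive = inhibition below 50%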;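 also: 0% = wild type cc124 cells in DMSO and 100% = ciliumless bld1 mutant cells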). As to conditions: Chlamydomonas reinhardtii gravitaxis, OD600 absorbance, 2 days; at 10 µM; stronger effect = higher value.
Experiment [10] deals with Muscarinic acetylcholine receptor M4 (Homo sapiens) (UniProt P08173). Briefly: M4-linked GIRK flux change, two-sided – cell-based, HEK293 M4/GIRK, thallium flux, BTC-AM, M4 allosteric agonist project, primary screen (AID 625;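 active = fluorescence slope after compound addition differing from the mean of all tested samples at 99.7% confidence, mostly higher but some lower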;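 also: thallium influx through GIRK channels coupled to M4 in HEK293 cells with BTC-AM dye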). The conditions noted are these: at 10 µM, actives lie on both sides. Summed up: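 Assay system: HEK293 cells with M4 receptor and GIRK channels / Controls: carbachol and DMSO controls / Schedule: 1 h dye loading, 2 min kinetic read / Technique: kinetic fluorescence with BTC-AM dye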

The mark [11] stands for this setting: measured here: cell density z-score.
Where [12] appears, read: measured here: nuclear c-Myc green intensity z-score.
Where [13] appears, read: measured here: nuclear pErk red intensity z-score, stronger effect = higher value.

Active and inactive are the calls of the source.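 The calls were made as follows, unless noted: active = compounds giving at least 50% inhibition in the cell-based MKP-3 phosphatase rescue imaging test; inactive = the rest.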

Muscarinic acetylcholine receptor M4 (Homo sapiens), sequence (P08173 whole entry, looked up): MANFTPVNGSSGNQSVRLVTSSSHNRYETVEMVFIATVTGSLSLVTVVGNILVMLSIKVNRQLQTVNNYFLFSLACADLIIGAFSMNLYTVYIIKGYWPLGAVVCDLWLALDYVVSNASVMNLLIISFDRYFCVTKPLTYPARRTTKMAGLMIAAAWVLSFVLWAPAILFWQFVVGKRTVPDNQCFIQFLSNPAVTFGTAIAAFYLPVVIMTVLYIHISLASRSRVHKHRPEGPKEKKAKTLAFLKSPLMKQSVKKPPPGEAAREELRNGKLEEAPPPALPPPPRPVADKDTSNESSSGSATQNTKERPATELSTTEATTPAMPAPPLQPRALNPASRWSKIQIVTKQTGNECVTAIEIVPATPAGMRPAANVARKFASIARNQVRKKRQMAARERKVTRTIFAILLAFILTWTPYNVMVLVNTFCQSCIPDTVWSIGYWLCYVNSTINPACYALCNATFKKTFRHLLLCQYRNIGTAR
Dual specificity protein phosphatase 6 (Homo sapiens), sequence (Q16828 whole entry, looked up): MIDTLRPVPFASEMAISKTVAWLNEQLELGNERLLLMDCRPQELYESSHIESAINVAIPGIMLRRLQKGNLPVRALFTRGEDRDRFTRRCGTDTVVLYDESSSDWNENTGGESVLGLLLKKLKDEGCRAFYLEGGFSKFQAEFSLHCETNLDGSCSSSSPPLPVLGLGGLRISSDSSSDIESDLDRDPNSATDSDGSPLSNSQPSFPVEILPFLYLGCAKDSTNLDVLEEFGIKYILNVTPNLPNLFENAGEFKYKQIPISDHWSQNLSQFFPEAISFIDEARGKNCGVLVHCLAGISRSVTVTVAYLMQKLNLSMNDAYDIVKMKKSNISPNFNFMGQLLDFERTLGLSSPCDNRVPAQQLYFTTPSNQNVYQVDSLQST
Voltage-gated potassium channel subunit beta-2 (Rattus norvegicus), sequence (P62483 whole entry, looked up): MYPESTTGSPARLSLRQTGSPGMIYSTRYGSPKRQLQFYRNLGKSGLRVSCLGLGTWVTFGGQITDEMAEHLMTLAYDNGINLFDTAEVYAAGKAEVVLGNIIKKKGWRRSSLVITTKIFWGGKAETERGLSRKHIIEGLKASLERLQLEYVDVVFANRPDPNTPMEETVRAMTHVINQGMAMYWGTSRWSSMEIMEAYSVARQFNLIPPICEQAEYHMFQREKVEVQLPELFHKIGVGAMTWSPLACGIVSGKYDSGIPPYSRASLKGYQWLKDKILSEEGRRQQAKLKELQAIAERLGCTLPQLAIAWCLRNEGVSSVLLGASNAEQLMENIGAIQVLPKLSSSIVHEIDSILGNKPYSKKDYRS
Alpha-2C adrenergic receptor (Homo sapiens), sequence (P18825 whole entry, looked up): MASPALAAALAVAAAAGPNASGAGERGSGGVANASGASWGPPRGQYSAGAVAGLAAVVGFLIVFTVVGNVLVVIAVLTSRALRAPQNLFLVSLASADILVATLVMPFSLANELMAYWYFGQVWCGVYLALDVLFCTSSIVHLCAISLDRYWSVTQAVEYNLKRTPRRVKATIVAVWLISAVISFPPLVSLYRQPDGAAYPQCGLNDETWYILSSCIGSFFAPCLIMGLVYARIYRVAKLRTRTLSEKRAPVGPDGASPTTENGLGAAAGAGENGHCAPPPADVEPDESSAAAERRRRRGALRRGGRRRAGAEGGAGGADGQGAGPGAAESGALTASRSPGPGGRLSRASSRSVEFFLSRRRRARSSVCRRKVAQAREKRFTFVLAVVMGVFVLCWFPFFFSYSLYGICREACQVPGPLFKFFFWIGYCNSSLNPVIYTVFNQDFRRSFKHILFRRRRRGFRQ

`NC(=O)CSc1c[nH]c2ccccc12`: the cell count in [1] stood at 640. Moreover, the inhibition in experiment [1] is -5.5% (inactive); in [2], 73.3% (inactive); in [4], 17% (inactive); in experiment [9], 31.3% (inactive). Also, the nuclei count in experiment [2] was 169%. Besides, the z-score in experiment [3] (setting [11]) is -1.08; in experiment [3] (setting [12]), 0.978; in experiment [3] (setting [13]), -1.28. In addition, the fluorescence slope in experiment [5] was -0.497 (inactive). The NADPH fluorescence slope in [6] is -4.9e-05 (inactive). Further, the slope in experiment [7] is 0.00438 (inactive). In addition, in experiment [8], the result was inactive.
`O=C(NC1CCCCC1)Nn1c(-c2ccccc2)nc2ccccc2c1=O`: the cell count in [1] was determined as 695. Moreover, the inhibition in experiment [1] is -7.6% (inactive); in experiment [2], -60.6% (inactive); in experiment [4], -9.53% (inactive); in experiment [9], 2.04% (inactive). Besides, the nuclei count in experiment [2] came out at 203%. Also, the z-score in experiment [3] (setting [11]) was -0.332; in [3] (setting [12]) it was -0.26; in experiment [3] (setting [13]) it was 0.432. For the same molecule, the fluorescence slope in experiment [5] was -0.473 (inactive); in experiment [10], 0.00473 (inactive). Also, in [6], the NADPH fluorescence slope is -0.000129 (inactive). In experiment [8], the molecule was called inactive.
Consider `N#C/C(C(=O)NCc1ccccc1)=C1\SC(CCO)C(=O)N1c1ccccc1` (centres undefined), for which the cell count in experiment [1] was determined as 501. In addition, the inhibition is -3.4% (inactive) in experiment [1], -97.3% (inactive) in experiment [2], 5.42% (inactive) in experiment [4] and -13.8% (inactive) in experiment [9]. In addition, the nuclei count in experiment [2] was 120%. In addition, the z-score in [3] (setting [11]) was 0.0433; in experiment [3] (setting [12]), 1.04; in [3] (setting [13]), -2.12. The fluorescence slope in experiment [5] is -0.429 (inactive); in [10] it was 0.00513 (inactive). In [6], the NADPH fluorescence slope was -1.4e-05 (inactive). The outcome in experiment [8] was inactive.
In the case of `CCC(C(=O)Nc1ncn[nH]1)(C(F)(F)F)C(F)(F)F`, the cell count in experiment [1] stood at 692. In addition, the inhibition in experiment [1] is 5.8% (inactive); in [2], -106% (inactive); in experiment [4], 7.93% (inactive); in [9], 27.8% (inactive). For the same molecule, the nuclei count in experiment [2] stood at 171%. For the same molecule, the z-score is 0.655 in [3] (setting [11]), 0.101 in experiment [3] (setting [12]) and -0.238 in experiment [3] (setting [13]). Besides, the fluorescence slope was -0.479 (inactive) in [5] and 0.0062 (inactive) in [10]. In addition, the NADPH fluorescence slope in [6] is -4.9e-05 (inactive). Also, the call in experiment [8] was inactive.
For `CCN1CCc2c(C#N)c(NCc3ccccc3)nc(NCCO)c2C1`, the cell count in [1] was 534. The inhibition in experiment [1] is -12% (inactive); in experiment [2] it was -113% (inactive); in experiment [4] it was -5.81% (inactive); in experiment [9] it was -0.503% (inactive). Further, the nuclei count in experiment [2] turned out to be 151%. The results for the z-score in [3] (setting [11]), in [3] (setting [12]) and in experiment [3] (setting [13]) were 0.614, -1.73 and -1.03, respectively. The fluorescence slope was -0.398 (inactive) in [5] and 0.00361 (inactive) in experiment [10]. Also, in [6], the NADPH fluorescence slope was -3.2e-05 (inactive). In addition, the molecule was classed as inactive in [8].
For the molecule `COC(=O)c1[nH]c(C)c(/C(O)=C2\C(=O)C(=O)N(CCN3CCOCC3)C2c2cccnc2)c1C` (centres undefined), the cell count in experiment [1] was found to be 605. Also, the inhibition was -1.2% (inactive) in [1], -2.2% (inactive) in [2], -3.95% (inactive) in experiment [4] and 5.4% (inactive) in experiment [9]. Besides, in experiment [2], the nuclei count is 163%. The z-score is -1.96 in experiment [3] (setting [11]), 0.711 in experiment [3] (setting [12]) and -3.8 in [3] (setting [13]). Further, the fluorescence slope was -0.46 (inactive) in [5] and 0.00521 (inactive) in experiment [10]. The NADPH fluorescence slope in experiment [6] was -0.000197 (inactive). In addition, in [8], the molecule was called inactive.
As for `CCOC(=O)C1(c2nc(N)cs2)COC(=O)C1` (centres undefined), the cell count in experiment [1] was 529. The inhibition in experiment [1] was -7.1% (inactive); in experiment [2], 15.9% (inactive); in [4] it was 16% (inactive); in experiment [9], -13.2% (inactive). Further, the nuclei count in experiment [2] worked out at 110%. Besides, the z-score in experiment [3] (setting [11]) is 1.01; in experiment [3] (setting [12]), 1.47; in experiment [3] (setting [13]), -1.03. For the same molecule, the fluorescence slope in [5] was -0.497 (inactive); in experiment [10], 0.00548 (inactive). Also, in experiment [6], the NADPH fluorescence slope was -5e-05 (inactive). For the same molecule, in [8], the result was inactive.
`CCN(CC)C(=O)CN(C#N)c1nc(NC(C)C)nc(NC(C)C)n1`: the cell count in experiment [1] came to 594. Besides, the inhibition in [1] was 5.2% (inactive); in experiment [2], -48.7% (inactive); in [4], 5.65% (inactive); in [9] it was 31.8% (inactive). In [2], the nuclei count was 173%. The z-score was 0.0403 in experiment [3] (setting [11]), 2.22 in experiment [3] (setting [12]) and -0.0328 in experiment [3] (setting [13]). In addition, the fluorescence slope in experiment [5] was -0.213 (inactive). In experiment [6], the NADPH fluorescence slope was 8.9e-06 (inactive). Moreover, the slope in experiment [7] was 0.00592 (inactive). Further, the call in [8] was inactive.

Usually inhibition stands for the change of the read-out against control, counted positive when it falls.
